Assay outcomes deposited in PubChem by several laboratories.
HNF4A DNA FP – change in binding of human HNF4 alpha to DNA. AID 1224865. HNF4a-FITC DNA binding, fluorescence polarization, 1 h. 360,000 compounds, 0.3% hits. P41235. activity change, % at 10 µM; in the data active = activity change above about 30%, passing the limit was not always enough
NadD inh – inhibitors of Staphylococcus aureus NadD | purified NadD enzyme, colorimetric absorbance read-out | inhibition, % at 20 µM | 360,000 compounds, 0.78% hits; in the data active = inhibition above about 26%
TPT1 inh – blocks Candida albicans tRNA 2'-phosphotransferase. inhibition, % at 5 µM. recombinant caTPT1, FP RNA substrate dephosphorylation. AID 1962. 300,000 compounds, 0.81% hits;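 active = inhibition above the mean of all tested compounds plus 3 SD, set per screening campaign, cut at about 24% in these data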
Rpn11 block – Rpn11 (human) deubiquitinase inhibition | human 26S proteasome, Ub4-pepOG fluorescence polarization; 20S core pre-blocked with epoxomicin | inhibition, % at 20 µM | AID 588493 | 360,000 compounds, 0.59% hits | O00487;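 active = inhibition at 20 µM, scaled to each plate's controls, above about 33%, limit read from the data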
Target sequence (O00487 whole entry, looked up): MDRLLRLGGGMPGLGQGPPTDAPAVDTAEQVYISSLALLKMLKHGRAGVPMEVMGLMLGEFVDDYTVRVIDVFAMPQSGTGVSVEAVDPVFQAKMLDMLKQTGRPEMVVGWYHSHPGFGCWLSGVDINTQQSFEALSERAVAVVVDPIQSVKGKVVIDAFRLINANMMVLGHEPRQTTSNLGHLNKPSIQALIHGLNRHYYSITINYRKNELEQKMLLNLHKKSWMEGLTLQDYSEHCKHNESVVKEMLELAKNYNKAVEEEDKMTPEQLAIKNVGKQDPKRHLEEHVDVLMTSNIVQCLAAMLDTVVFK
CSN inh – blocks human CSN-mediated cullin deneddylation; Purified CSN, SCF-Nedd8-OG deneddylation, fluorescence polarization; Q92905; AID 651999; 360,000 compounds, 0.38% hits; inhibition, % at 12.5 µM;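 active = pattern-corrected inhibition above about 35%, with an unprinted fluorescence ratio check between 0.5 and 1.5, limit read from the data, passing the limit was not always enough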
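Assay system: HEK293T-derived human Csn5 enzyme; quantity: 0.24 nM enzyme; medium: Tris/NaCl/DTT buffer, pH 7.5; also added: substrate SCFSkp2-Nedd8OG, 10 nM; doses: 12.5 µM compound; schedule: 90 min reaction at room temperature; signal: FP; read-out: % inhibition of substrate cleavage by Csn5; benchmarks: substrate-only high control, full reaction low control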
PP1 counter – blocks human PP1-alpha phosphatase, a PP5 counter-screen; inhibition, % at 6.7 µM; P62136; 320,000 compounds, 0.9% hits; purified PP1alpha, OMFP fluorescence;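 active = inhibition above the mean inhibition of all tested compounds plus 3 SD, computed separately for each screening campaign, cut at about 15% in these data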
TPT1 inh confirm – TPT1 (C. albicans) inhibition, confirmation. shares compounds with TPT1 inh. recombinant caTPT1, fluorescence polarization, RNase T1 coupled. inhibition, % at 5 µM. 2,400 compounds, 74% hits;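 active = inhibition above the primary screen limit, the mean inhibition of all tested compounds plus 3 SD, cut at about 25% in these data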
RNase T1 counter – blocks Aspergillus oryzae RNase T1, a TPT1 counter-screen; shares compounds with TPT1 inh; RNase T1 cleavage, fluorescence polarization, 1536-well; inhibition, % at 5 µM; 2,400 compounds, 83% hits; AID 2153;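 active = inhibition above the solvent-only control well mean plus 3 SD, limit set per screening run, cut at about 23% in these data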;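 also: inhibitors block cleavage so intact labeled substrate keeps polarization high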
Target sequence (P00651 whole entry, looked up): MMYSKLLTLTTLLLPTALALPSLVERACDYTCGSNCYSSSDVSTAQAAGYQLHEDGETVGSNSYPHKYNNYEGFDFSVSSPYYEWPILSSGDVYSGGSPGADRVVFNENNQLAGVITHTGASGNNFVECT
PP1 confirm – confirmation of human PP1 phosphatase inhibitors; purified PP1alpha, OMFP substrate fluorescence; 1,900 compounds, 52% hits; AID 2358; inhibition, % at 6.7 µM; shares compounds with PP1 counter;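 active = mean PP1 inhibition above a set limit taken from the earlier primary screen, cut at about 15% in these data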
PP5 inh counter – inhibits human PP5 phosphatase in PP1 counter-screen. shares compounds with PP1 counter. purified PP5c, OMFP fluorescence. inhibition, % at 6.7 µM. 1,900 compounds, 4% hits;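 active = mean PP5 inhibition over triplicate wells above about 9.5% taken from the earlier PP1 screen, limit read from the data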
Rpn11 confirm – confirmation of human proteasome Rpn11 inhibitors; purified human 26S proteasome, Ub4-pepOG fluorescence polarization; proteasome pretreated with epoxomicin; AID 602318; 1,900 compounds, 29% hits; inhibition, % at 20 µM; shares compounds with Rpn11 block
MMP-2 counter – MMP-2 (human) inhibition counter-screen | 1,900 compounds, 4% hits | inhibition, % at 20 µM | shares compounds with Rpn11 block | recombinant MMP-2, FRET peptide cleavage fluorescence;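 also: human MMP-2 activated beforehand with APMA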
Thrombin FP – counter-screen for RPN11 inhibitors: inhibition of bovine thrombin | shares compounds with Rpn11 block | bovine thrombin cleavage of Ub4-pepOG, fluorescence polarization | inhibition, % at 20 µM | 1,900 compounds, 13% hits | AID 602333;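 active = mean inhibition at least 40% at 20 µM, or signal 3 deviations below plate average, so some actives read negative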
Of the large screens only hits and unclear results are named; the others gave an inactive call (follow-up assays come after a bar, where shown). Shown are actives, neighbours in structure and some others; about 2.7% of the full set was active somewhere. Rule as the data show it, unless noted: active = inhibition above about 40%; inactive = the rest.

COc1cc(/C=N/NS(=O)(=O)c2ccc(C)c([N+](=O)[O-])c2)cc([N+](=O)[O-])c1O	none
Cc1ccc(C(O)c2ncc(-c3ccc(C(F)(F)F)cc3)[nH]2)cc1F (centres undefined)	none (no result: TPT1 inh, PP1 counter)
CCCCCCN1C=CC=C/C1=C/C=C(C#N)C#N	TPT1 inh 62.1, Rpn11 block 45.7 | TPT1 inh confirm 80.2 | RNase T1 counter 88.5 | Rpn11 confirm inactive | MMP-2 counter inactive | Thrombin FP 52.1
Cc1ccc(C(=O)C2=C(O)C(=O)N(Cc3ccccc3)C2c2cccnc2)o1 (centres undefined)	none
COCCn1c(SCc2nc3sc(C(=O)OC)c(C)c3c(=O)[nH]2)nc2ccccc21	TPT1 inh 26, Rpn11 block 50 | TPT1 inh confirm inactive | RNase T1 counter 33 | Rpn11 confirm inactive | MMP-2 counter inactive | Thrombin FP inactive
CCOC(=O)C1CCCN(C(=O)c2cccc(S(=O)(=O)N(Cc3ccccc3)c3ccccc3OC)c2)C1 (centres undefined)	none
COC(=O)c1sc2nc(CSc3ccc(Br)cc3)[nH]c(=O)c2c1C	TPT1 inh 35, Rpn11 block 76 | TPT1 inh confirm 26 | RNase T1 counter 36 | Rpn11 confirm 50 | MMP-2 counter inactive | Thrombin FP inactive
CCOC(=O)c1ccc(/C=C2/C=C(c3ccccc3)N(c3ccc(Cl)c(C(=O)O)c3)C2=O)cc1	TPT1 inh 62, Rpn11 block 68, PP1 counter 20 | TPT1 inh confirm 74 | RNase T1 counter 80 | PP1 confirm inactive | PP5 inh counter inactive | Rpn11 confirm 156 | MMP-2 counter inactive | Thrombin FP 152
Cc1ccc(S(=O)(=O)CCC(=O)OCC(=O)c2cc(C)n(C)c2C)cc1	none (no result: TPT1 inh)
CCOC(=O)c1c(NC(C)=O)sc2c1CCN(Cc1ccccc1)C2	none
COc1ccc(N/C=C/C(=O)c2sc(-c3ccccc3)nc2C)cc1	TPT1 inh 71.1, Rpn11 block 39.8 | TPT1 inh confirm 51.6 | RNase T1 counter 64.7 | Rpn11 confirm inactive | MMP-2 counter inactive | Thrombin FP inactive
Cc1c(O)ccc(/C(Cc2ccc3ccccc3n2)=N\N)c1O	TPT1 inh 29, Rpn11 block 48 | TPT1 inh confirm 36 | RNase T1 counter 47 | Rpn11 confirm inactive | MMP-2 counter inactive | Thrombin FP inactive
Cc1cc(C(=O)O)ccc1-n1c(C)cc(C=C2C(=O)c3ccccc3C2=O)c1C	TPT1 inh 59, Rpn11 block 44 | TPT1 inh confirm 51 | RNase T1 counter 63 | Rpn11 confirm inactive | MMP-2 counter inactive | Thrombin FP inactive
O=C(N/N=C/c1sc(N2CCOCC2)nc1-c1ccccc1)c1cccc(S(=O)(=O)N2CCCC2)c1	HNF4A DNA FP 43, TPT1 inh 35, Rpn11 block 71 | TPT1 inh confirm 34 | RNase T1 counter 43 | Rpn11 confirm 94 | MMP-2 counter inactive | Thrombin FP 69
CCCCn1c(O)c(/C=C/C=C/C=Nc2ccccc2)sc1=S	HNF4A DNA FP 51, TPT1 inh 44, Rpn11 block 81 | TPT1 inh confirm inactive | RNase T1 counter 28 | Rpn11 confirm inactive | MMP-2 counter inactive | Thrombin FP inactive
C[C@]12CCC[C@H](O1)c1c(cc3c(c1O)C(=O)c1c(O)cc(O)cc1C3=O)O2	TPT1 inh 80, Rpn11 block 52, CSN inh 38 | TPT1 inh confirm 89 | RNase T1 counter 99 | Rpn11 confirm 47 | MMP-2 counter inactive | Thrombin FP inactive
COC(=O)N=Nc1c(O)[nH]c2ccc(Br)cc12	none
COc1cc([C@H]2c3[nH]c4ccccc4c3C[C@H]3C(=O)N4[C@@H](c5cc(OC)c(OC)c(OC)c5)c5[nH]c6ccccc6c5C[C@H]4C(=O)N23)cc(OC)c1OC	none
CCN1/C(=C2\SC(=S)N(Cc3ccccc3)C2=O)Sc2ccccc21	none
COC1=C(OC)C(=O)C(CCCCCCCCCCO)=C(C)C1=O	none (no result: TPT1 inh, PP1 counter)
COc1ccc(NC2CCCN(C(=O)CCN3Cc4ccccc4C3=O)C2)cc1 (centres undefined)	none
C#CC(c1ccccc1)(c1ccccc1)n1ccnc1	none (no result: TPT1 inh, PP1 counter)
CCN(C(=O)COC(=O)CCC(=O)c1ccc(Cl)cc1)c1c(N)n(Cc2ccccc2)c(=O)[nH]c1=O	none (no result: TPT1 inh, PP1 counter)
Cc1cccc(/C=C(\C(=O)C(=O)O)c2ccc3ccccc3n2)c1	none
CC(C)=CCCC(C)CN1CCC(n2nccc2NC(=O)C2CCCC2)CC1 (centres undefined)	none
COc1cc(NC2=Nc3cccc4cccc2c34)cc(OC)c1OC	TPT1 inh 31, Rpn11 block 42 | TPT1 inh confirm 32 | RNase T1 counter 43 | Rpn11 confirm inactive | MMP-2 counter inactive | Thrombin FP inactive
Cc1c(C(=O)O)cccc1-n1c(C)cc(/C=N/Nc2ccc([N+](=O)[O-])cn2)c1C	TPT1 inh 27.8, Rpn11 block 56.3 | TPT1 inh confirm 46.5 | RNase T1 counter 56.9 | Rpn11 confirm inactive | MMP-2 counter inactive | Thrombin FP inactive
CC(/C=C1\SC(=S)N(CCC(=O)Nc2cccc(C(=O)O)c2)C1=O)=C\c1ccccc1	TPT1 inh 25, Rpn11 block 40, PP1 counter 23 | TPT1 inh confirm 43 | RNase T1 counter 56 | PP1 confirm 16 | PP5 inh counter inactive | Rpn11 confirm 122 | MMP-2 counter inactive | Thrombin FP inactive
CCCCC(=O)Nc1ccc(Cl)cn1	none
CCOC(=O)Cc1csc(NC(=O)c2sc3nc4ccc(C)cc4cc3c2N)n1	HNF4A DNA FP 38, TPT1 inh 26, Rpn11 block 61 | TPT1 inh confirm 51 | RNase T1 counter 62 | Rpn11 confirm 77 | MMP-2 counter inactive | Thrombin FP 41
CCN(C(=O)c1ccccc1)c1ccc([N+](=O)[O-])cc1	none
CCOc1ccc2nc(NC3=NC(c4ccc(OC)cc4)CC(=O)N3)nc(C)c2c1 (centres undefined)	TPT1 inh 26, Rpn11 block active, PP1 counter 39 | TPT1 inh confirm inactive | RNase T1 counter 25 | PP1 confirm inactive | PP5 inh counter inactive | Rpn11 confirm 44 | MMP-2 counter inactive | Thrombin FP inactive
